Blank lines part the entries; values can stand above or below the compound they belong to.
How the values were obtained:
MCF7 = assay: Cytotoxicity against human MCF7 cells assessed as inhibition of cell growth incubated for 72 hrs by MTT assay; type: functional, cell-based; conditions: MCF7, 72 h
[1] = Stability in CD-1 mouse plasma at 37.7 micromol/kg,ip administration measured after 22 hrs by LC-MS/MS analysis; type: ADME, cell-free; conditions: at 37.7 µmol/kg
Procedure, shortened: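 Female CD-1 mice (n=3) dosed i.p. at 37.7 μmol/kg (equimolar across compounds). Blood (20 μL) drawn at 0.25, 5 and 22 h and processed to plasma. Drug levels quantified by LC-MS/MS.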

[2] = Half life in human liver microsomes at 1 uM incubated for 30 mins in presence of NADPH by LC-MS/MS analysis; type: ADME, Microsome; conditions: 0.5 h
Procedure, shortened: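 Human liver microsomes (1 mg/mL final) in 100 mM phosphate buffer with or without NADPH; compound at 1 μM final, 37 °C. Samples taken at 0, 5, 10, 20, 30 min (0 and 30 min without NADPH), quenched with cold acetonitrile containing internal standards, analysed by LC-MS/MS; verapamil as control.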

[3] = Toxicity in mouse assessed as body weight loss at 50 mg/kg,po administration for 4 weeks; type: organism-based; conditions: in vivo, 672 h
Procedure, shortened: (§1)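 Mice dosed orally once daily at 50 or 100 mg/kg for 4 weeks. Body weight monitored throughout.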

[4] = AUC (0 to t) in CD-1 mouse at 10 mg/kg,po administration measured upto 48 hrs by LC-MS/MS analysis; type: ADME, organism-based; conditions: in vivo
Procedure, shortened: (§2)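 Oral gavage in ICR male mice (n = 3); dosing solution 1 mg/mL in 20% DMSO, 16% PEG, 4% dextrose in PBS. Tail-vein blood (10 μL) taken at 15, 30 min and 1, 2, 4, 8, 24, 48 h. Plasma quantified by LC-MS/MS against a 0.5–1000 ng/mL calibration; parameters from a non-compartmental extravascular model.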

[5] = Stability in human plasma incubated upto 150 mins; type: ADME, cell-free; conditions: 2.5 h
[6] = Toxicity in mouse assessed as mild stress at 100 mg/kg,po administration for 4 weeks; type: organism-based; conditions: in vivo, 672 h
Procedure, shortened: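 Mice dosed orally at up to 100 mg/kg, the highest dose tested. Observed for signs of stress.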

[7] = Cmax in CD-1 mouse at 1 mg/kg,iv administration measured upto 48 hrs by LC-MS/MS analysis; type: ADME, organism-based; conditions: in vivo
Procedure, shortened: (§3)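 Single intravenous bolus in ICR male mice (n = 3, 6 weeks); dosing solution 0.5 mg/mL in 20% DMSO, 16% PEG, 4% dextrose in PBS. Tail-vein blood (10 μL) taken at 2, 5, 15, 30 min and 1, 2, 4, 8, 24, 48 h. Plasma quantified by LC-MS/MS against a 0.5–1000 ng/mL calibration; parameters from non-compartmental analysis.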

[8] = Drug concentration in CD-1 mouse plasma at 37.7 micromol/kg,ip administration measured after 22 hrs by LC-MS/MS analysis; type: ADME, cell-free; conditions: dose 37.7 µmol/kg
Procedure, shortened: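 Female CD-1 mice (n = 3) dosed ip at 37.7 μmol/kg. Blood (20 μL) taken at 0.25, 5 and 22 h, processed to plasma, and drug quantified by LC-MS/MS.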

[9] = Cytotoxicity against CD-1 mouse Primary hepatocyte assessed as inhibition of cell growth incubated for 72 hrs by MTT assay; type: toxicity, cell-based; conditions: primary hepatocytes
[10] = Toxicity in mouse assessed as body weight loss at 100 mg/kg,po administration for 4 weeks; type: organism-based; conditions: in vivo, 672 h; procedure, shortened: as §1
[11] = Oral bioavailability in CD-1 mouse at 10 mg/kg administration measured upto 48 hrs by LC-MS/MS analysis; type: ADME, organism-based; conditions: in vivo
[12] = Tmax in CD-1 mouse at 1 mg/kg,iv administration measured upto 48 hrs by LC-MS/MS analysis; type: ADME, organism-based; conditions: in vivo
Procedure, shortened: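 Male ICR mice (n=3, 6 weeks) given 1 mg/kg i.v. from a 0.5 mg/mL solution in 20% DMSO/16% PEG/4% dextrose in PBS. Tail-vein blood (10 μL) drawn at 2, 5, 15 and 30 min and at 1, 2, 4, 8, 24 and 48 h. Plasma quantified by LC-MS/MS against 0.5–1000 ng/mL calibration standards with QC samples. Parameters from non-compartmental analysis.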

[13] = AUC (0 to t) in CD-1 mouse at 1 mg/kg,iv administration measured upto 48 hrs by LC-MS/MS analysis; type: ADME, organism-based; conditions: in vivo; procedure, shortened: as §3
hERG (KCNH2) = hERG (KCNH2) (Homo sapiens, UniProt Q12809); assay: Inhibition of hERG transfected in HEK293 cells at 30 uM by patch clamp assay relative to control; type: toxicity, cell-based; conditions: HEK293 cells transfected with hERG
CYP1A2 = assay: Stability in human liver microsomes assessed as CYP1A2-mediated drug metabolism incubated for 1 hr; type: ADME, Microsome; conditions: read-out: Drug metabolism
[14] = biological target: Voltage-gated inwardly rectifying potassium channel KCNH2 (Homo sapiens, UniProt Q12809); assay: Inhibition of hERG transfected in HEK293 cells by patch clamp assay; type: toxicity, cell-based
[15] = biological target: Prostaglandin G/H synthase 1 (Homo sapiens, UniProt P23219); assay: Inhibition of COX1 (unknown origin); type: toxicity
Procedure, shortened: (§4)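 Tested in a commercial off-target safety screening panel of 78 targets. Values reported as RC50, taken as IC50 except for agonist mode, where RC50 is EC50.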

[16] = Tmax in CD-1 mouse at 10 mg/kg,po administration measured upto 48 hrs by LC-MS/MS analysis; type: ADME, organism-based; conditions: in vivo
Procedure, shortened: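 Male ICR mice (n=3) dosed by oral gavage at 10 mg/kg from a 1 mg/mL solution in 20% DMSO/16% PEG/4% dextrose in PBS. Tail-vein blood (10 μL) drawn at 15 and 30 min and at 1, 2, 4, 8, 24 and 48 h. Plasma quantified by LC-MS/MS against calibration standards. Parameters from non-compartmental extravascular model.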

[17] = Cmax in CD-1 mouse at 10 mg/kg,po administration measured upto 48 hrs by LC-MS/MS analysis; type: ADME, organism-based; conditions: in vivo; procedure, shortened: as §2
[18] = Clearance in CD-1 mouse at 1 mg/kg,iv administration measured upto 48 hrs by LC-MS/MS analysis; type: ADME, organism-based; conditions: in vivo; procedure, shortened: as §3
[19] = biological target: T1, Prostaglandin G/H synthase 2 (Homo sapiens, UniProt P35354); assay: Inhibition of COX2 (unknown origin); type: toxicity; procedure, shortened: as §4
T1 sequence (P35354 whole entry): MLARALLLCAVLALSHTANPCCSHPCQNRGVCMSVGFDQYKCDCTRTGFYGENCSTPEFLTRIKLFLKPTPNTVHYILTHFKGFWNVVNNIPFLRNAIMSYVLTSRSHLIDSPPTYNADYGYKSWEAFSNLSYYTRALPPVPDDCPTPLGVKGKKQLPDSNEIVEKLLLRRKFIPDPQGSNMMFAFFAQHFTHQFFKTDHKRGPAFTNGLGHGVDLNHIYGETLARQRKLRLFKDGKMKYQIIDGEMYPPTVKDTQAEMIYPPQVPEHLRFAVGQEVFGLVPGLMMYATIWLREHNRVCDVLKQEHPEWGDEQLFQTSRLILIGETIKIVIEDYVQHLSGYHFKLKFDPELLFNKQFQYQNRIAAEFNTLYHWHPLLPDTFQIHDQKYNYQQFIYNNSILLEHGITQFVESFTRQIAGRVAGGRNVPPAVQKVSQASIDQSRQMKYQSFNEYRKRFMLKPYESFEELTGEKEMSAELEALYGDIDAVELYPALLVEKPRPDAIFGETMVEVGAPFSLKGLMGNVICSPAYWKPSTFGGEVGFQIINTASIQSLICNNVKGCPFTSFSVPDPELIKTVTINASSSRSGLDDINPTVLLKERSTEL

[20] = Half life in CD-1 mouse at 10 mg/kg,po administration measured upto 48 hrs by LC-MS/MS analysis; type: ADME, organism-based; conditions: in vivo; procedure, shortened: as §2
[21] = Half life in CD-1 mouse at 1 mg/kg,iv administration measured upto 48 hrs by LC-MS/MS analysis; type: ADME, organism-based; conditions: in vivo; procedure, shortened: as §3

Chain of hERG (KCNH2) (Q12809 whole entry): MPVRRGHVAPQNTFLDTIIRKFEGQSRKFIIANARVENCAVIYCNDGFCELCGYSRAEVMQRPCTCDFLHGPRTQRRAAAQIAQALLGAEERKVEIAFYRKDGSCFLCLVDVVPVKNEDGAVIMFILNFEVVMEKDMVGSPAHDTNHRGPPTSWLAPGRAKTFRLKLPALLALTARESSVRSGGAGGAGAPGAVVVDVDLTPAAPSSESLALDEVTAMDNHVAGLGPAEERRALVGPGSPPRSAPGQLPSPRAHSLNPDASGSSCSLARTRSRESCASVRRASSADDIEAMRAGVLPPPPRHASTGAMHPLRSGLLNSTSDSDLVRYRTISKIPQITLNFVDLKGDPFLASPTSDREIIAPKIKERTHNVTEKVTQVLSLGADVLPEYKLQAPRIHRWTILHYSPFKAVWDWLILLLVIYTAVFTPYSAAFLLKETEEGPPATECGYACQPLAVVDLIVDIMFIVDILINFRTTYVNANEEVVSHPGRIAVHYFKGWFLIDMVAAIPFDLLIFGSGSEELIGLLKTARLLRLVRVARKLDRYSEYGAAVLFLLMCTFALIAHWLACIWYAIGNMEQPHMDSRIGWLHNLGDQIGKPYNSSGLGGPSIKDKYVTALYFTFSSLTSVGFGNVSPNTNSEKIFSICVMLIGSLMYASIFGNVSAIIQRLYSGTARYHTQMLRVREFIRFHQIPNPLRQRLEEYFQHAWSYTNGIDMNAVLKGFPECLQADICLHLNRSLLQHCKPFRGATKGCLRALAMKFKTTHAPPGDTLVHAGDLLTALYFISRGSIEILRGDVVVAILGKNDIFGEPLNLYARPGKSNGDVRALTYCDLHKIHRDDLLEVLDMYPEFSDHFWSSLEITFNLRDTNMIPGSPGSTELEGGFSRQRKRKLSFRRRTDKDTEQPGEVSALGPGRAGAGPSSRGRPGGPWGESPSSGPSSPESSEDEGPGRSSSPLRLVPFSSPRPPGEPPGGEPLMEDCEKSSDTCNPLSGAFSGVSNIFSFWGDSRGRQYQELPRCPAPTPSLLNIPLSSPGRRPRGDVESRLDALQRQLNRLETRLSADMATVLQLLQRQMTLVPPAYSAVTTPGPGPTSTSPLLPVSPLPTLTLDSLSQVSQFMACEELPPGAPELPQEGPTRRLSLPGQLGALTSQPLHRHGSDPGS
Chain of Voltage-gated inwardly rectifying potassium channel KCNH2 (Q12809 whole entry): as above
Chain of Prostaglandin G/H synthase 1 (P23219 whole entry): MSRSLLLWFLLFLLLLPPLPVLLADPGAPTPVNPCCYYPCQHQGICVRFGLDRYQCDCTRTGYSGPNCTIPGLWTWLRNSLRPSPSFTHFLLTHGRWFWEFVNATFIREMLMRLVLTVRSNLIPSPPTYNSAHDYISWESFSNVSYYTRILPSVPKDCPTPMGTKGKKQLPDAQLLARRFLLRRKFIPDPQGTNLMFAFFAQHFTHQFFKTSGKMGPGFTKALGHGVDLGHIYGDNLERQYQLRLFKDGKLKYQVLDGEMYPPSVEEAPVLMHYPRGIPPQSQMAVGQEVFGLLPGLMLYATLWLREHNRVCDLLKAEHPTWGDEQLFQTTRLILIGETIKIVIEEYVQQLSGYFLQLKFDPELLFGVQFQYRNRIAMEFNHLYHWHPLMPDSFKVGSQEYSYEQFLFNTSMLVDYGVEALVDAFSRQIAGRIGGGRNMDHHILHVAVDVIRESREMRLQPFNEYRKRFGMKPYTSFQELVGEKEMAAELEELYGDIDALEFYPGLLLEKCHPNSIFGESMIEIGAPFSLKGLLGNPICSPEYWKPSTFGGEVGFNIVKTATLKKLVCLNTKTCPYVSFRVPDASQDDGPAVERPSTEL

Structure (SMILES): C/C(=N\N=c1/sc2ccccc2n1C)c1ccc(F)cn1
IC50 (MCF7): > 1000 nM

Stability [1]: Stable
t1/2 [2]: 5.76 min
Structure (SMILES): C/C(=N\Nc1nc2cc(F)ccc2n1C)c1ccc(F)cn1
IC50 (MCF7): 2.5 nM

Structure (SMILES): Cn1c(N2N=C(c3ccccn3)CC2=O)nc2ccccc21
IC50 (MCF7): > 1000 nM

Structure (SMILES): C/C(=N\N=c1/[nH]c2cc(F)c(F)cc2n1C)c1ccc(C(N)=O)cn1
IC50 (MCF7): 2.7 nM

Structure (SMILES): C/C(=N\N=c1/[nH]c2cc(F)c(F)cc2n1C)c1ccccc1
IC50 (MCF7): > 1000 nM

Structure (SMILES): C/C(=N\N=c1n(C)c2ccccc2n1C)c1ccc(F)cn1
IC50 (MCF7): > 1000 nM

Structure (SMILES): C/C(=N\N=c1/[nH]c2cc(F)c(F)cc2n1C)c1cccnc1
IC50 (MCF7): > 1000 nM

Structure (SMILES): C/C(=N\N=c1/[nH]c2cc(F)c(F)cc2n1C)c1ccc(OCCCN2CCOCC2)cn1
IC50 (MCF7): 30.5 nM

Structure (SMILES): C/C(=N\N=c1/[nH]c2cc(F)c(F)cc2n1C)c1ccc(C(=O)O)cn1
IC50 (MCF7): > 1000 nM

AUCt [4]: 477 ng·h/mL
Stability [5]: Stable
Cmax [7]: 552 ng/mL
concentration at 22 h [8]: 117 nM
F [11]: 54.4%
Tmax [12]: 1.98 min
AUCt [13]: 87.6 ng·h/mL
metabolised at 1 h (CYP1A2): 98%
Stability [1]: Stable
Tmax [16]: 15 min
Cmax [17]: 89 ng/mL
clearance [18]: 176 mL/min/kg
t1/2 [20]: 545 min
t1/2 [21]: 195 min
t1/2 [2]: 3.71 min
Structure (SMILES): C/C(=N\Nc1nc2cc(F)c(F)cc2n1C)c1ncccn1
Activity [3]: Non-Toxic
Activity [6]: Non-Toxic
IC50 at 72 h [9]: > 1000 nM
Activity [10]: Non-Toxic
inhibition at 30 µM (hERG (KCNH2)): < 50%
IC50 [14]: > 30000 nM
IC50 [15]: 2900 nM
IC50 [19]: 2400 nM

Structure (SMILES): C/C(=N\N=c1/[nH]c2cc(F)c(F)cc2n1C)c1ccc(-c2nnn[nH]2)cn1
IC50 (MCF7): > 1000 nM

Structure (SMILES): COC(=O)c1ccc(/C(C)=N/N=c2\[nH]c3cc(F)c(F)cc3n2C)nc1
IC50 (MCF7): 2.9 nM

Stability [1]: Stable
t1/2 [2]: 4.93 min
Structure (SMILES): C/C(=N\Nc1nc2ccccc2n1C)c1ccc(F)cn1
IC50 (MCF7): 5.4 nM

Structure (SMILES): C/C(=N\N=c1/[nH]c2cc(F)c(F)cc2n1C)c1cn(C)cn1
IC50 (MCF7): > 1000 nM

t1/2 [2]: 3 min
Structure (SMILES): C/C(=N\Nc1nc2ccccc2n1C)c1ccccn1
IC50 (MCF7): 22 nM

Structure (SMILES): C/C(=N\N=c1/[nH]c2cc(F)c(F)cc2n1C)c1ccc(OCCCS(C)(=O)=O)cn1
IC50 (MCF7): 249 nM

Structure (SMILES): C/C(=N\N=c1/[nH]c2cc(F)c(F)cc2n1C)c1ccc(C(=O)N2CCOCC2)cn1
IC50 (MCF7): 44.7 nM

Structure (SMILES): C/C(=N\N=c1/[nH]c2cc(F)c(F)cc2n1C)c1ccccn1
IC50 (MCF7): 6.3 nM

Structure (SMILES): C/C(=N\N=c1/[nH]c2cc(Cl)c(Cl)cc2n1C)c1ccc(F)cn1
IC50 (MCF7): 18 nM

Structure (SMILES): C/C(=N\N=c1/[nH]c2cc(F)c(F)cc2n1C)c1ccc(-c2cnn(C)c2)cn1
IC50 (MCF7): 6.7 nM

Structure (SMILES): C/C(=N\Oc1nc2ccccc2n1C)c1ccccn1
IC50 (MCF7): > 1000 nM

Structure (SMILES): C/C(=N\N=c1/[nH]c2cc(F)c(F)cc2n1C)c1cccs1
IC50 (MCF7): > 1000 nM

Structure (SMILES): C/C(=N\N=c1/[nH]c2cc(F)c(F)cc2n1C)c1ccncc1
IC50 (MCF7): > 1000 nM

Structure (SMILES): C/C(=N\N=c1/[nH]c2cc(F)c(F)cc2n1C)c1ccncn1
IC50 (MCF7): 10.7 nM

Structure (SMILES): C/C(=N\N=c1/[nH]c2cc(F)c(F)cc2n1C)c1cocn1
IC50 (MCF7): > 1000 nM

Structure (SMILES): Cn1c(NNC(=O)c2ccccn2)nc2ccccc21
IC50 (MCF7): 494 nM

Reference: ChEMBL document CHEMBL5543124, “Lead Compound Development of SRC-3 Inhibitors with Improved Pharmacokinetic Properties and Anticancer Efficacy” (J Med Chem, 2024)
